ChEMBL document CHEMBL3351976, “Flexible, polymer-supported synthesis of sphingosine derivatives provides ceramides with enhanced biological activity” (Bioorg Med Chem, 2014)
Each block holds one molecule with its values, some of them ahead of it.

Experiments:
[1] = Antiproliferative activity against rat PC12 cells after 24 hrs by Alamar blue assay; type: functional, cell-based, PC-12
In short: (§1)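 Cells seeded at 5000 per well and preincubated 24 h at 37 °C/5% CO₂, then exposed to compounds in DMSO (final DMSO 0.5%; DMSO-only controls) at 6.25–200 µM for a further 24 h at 37 °C. Alamar Blue added to 10% final, fluorescence read (ex 535/em 590 nm) after 4 h and 24 h further incubation. IC50 from triplicates.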

HepG2 = assay: Antiproliferative activity against human HepG2 cells after 24 hrs by Alamar blue assay; type: functional, cell-based; in short: as §1
[2] = Antiproliferative activity against human HL60 cells after 24 hrs by Alamar blue assay; type: functional, cell-based, HL-60; in short: as §1
[3] = Rattus norvegicus, PC-12, 24 h, read-out: IC50
[4] = Homo sapiens, HepG2, 24 h, read-out: IC50
[5] = Homo sapiens, HL-60, 24 h, read-out: IC50

SMILES: CC(=O)N[C@@H](CO)C(=O)/C=C/c1ccccc1
IC50 [1, 3]: 42 µM | IC50 (HepG2; [4]): > 200 µM | IC50 [2, 5]: 48 µM

SMILES: CCCCCCCCCCCCC/C=C/C(=O)[C@H](CO)NC(C)=O
IC50 [1, 3]: > 200 µM | IC50 (HepG2; [4]): 175 µM | IC50 [2, 5]: 43 µM

SMILES: CC(=O)N[C@@H](CO)[C@H](O)/C=C/c1ccc(-c2ccccc2)cc1
IC50 ([1]; pc-12): ND(Unstable) | IC50 (HepG2; hepg2): ND(Unstable) | IC50 ([2]; hl-60): ND(Unstable)

SMILES: CC(=O)N[C@@H](CO)[C@H](O)/C=C/c1ccccc1
IC50 ([1]; pc-12): ND(Unstable) | IC50 (HepG2; hepg2): ND(Unstable) | IC50 ([2]; hl-60): ND(Unstable)

The remaining molecules from weak to strong by IC50 (HepG2; [4]), led by results:

IC50 (HepG2; [4]): 65 µM
SMILES: CCCCCCCCc1ccc(/C=C/C(=O)[C@H](CO)NC(C)=O)cc1
IC50 [1, 3]: 70 µM | IC50 ([2]; hl-60): ND(Unstable)

IC50 (HepG2; [4]): 58 µM
SMILES: CCCCCCCCCCCCC/C=C/[C@@H](O)[C@H](CO)NC(C)=O
IC50 [1, 3]: 98 µM | IC50 [2, 5]: 26 µM

IC50 (HepG2; [4]): 41 µM
SMILES: CC(=O)N[C@@H](CO)C(=O)/C=C/c1ccc(-c2ccccc2)cc1
IC50 [1, 3]: 59 µM | IC50 [2, 5]: 50 µM

IC50 (HepG2; [4]): 31 µM
SMILES: CCCCCCCCc1ccc(/C=C/[C@@H](O)[C@H](CO)NC(C)=O)cc1
IC50 [1, 3]: 40 µM | IC50 [2, 5]: 11 µM
